Results as given in article PMC7668563 (International journal of molecular biology (Edmond, Okla.), 2020).

How the values were obtained:
[1] = target: T1, apo-human transferrin (apo-hTf) (Homo sapiens, UniProt P02787); assay: Fluorescence quenching of apo-hTf; type: binding; details: for biomolecular quenching rate constant kq: kq=Ksv/τ0; for Stern-Volmer quenching constant Ksv / number of binding sites n: pH 7.4; for quenching association constant Ka: pH 7.4, modified Stern-Volmer
Summary of the method: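 Intrinsic fluorescence of apo-hTf in Tris-HCl pH 7.4 was titrated with test compound (Tris-HCl/2% DMSO). Conditions: excitation 280 nm, emission 290–500 nm, slits 10/5 nm, 1.0 cm quartz cell, at 296, 303, 310 and 317 K, triplicate titrations. Intensities were corrected for inner filter effect using absorbances at excitation and emission wavelengths. Ksv came from Stern-Volmer plots of F0/F vs [Q]; kq = Ksv/τ0 (τ0 ~1.0×10−8); Ka and n came from the modified Stern-Volmer equation.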

[2] = target: T1, apo-human transferrin (apo-hTf); assay: Far-UV circular dichroism titration of apo-hTf, secondary structure content
Summary of the method: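 Apo-hTf (4.0×10−7 mol L−1) in 2 mM Tris-HCl pH 7.4 was titrated with a 1.0×10−3 mol L−1 stock of test compound in Tris-HCl/2% DMSO, to final 0–2.4×10−6 mol L−1. Far-UV CD was recorded from 190–250 nm under nitrogen in a 1.0 cm cell: six scans at 100 nm/min. Baseline was buffer ± DMSO at room temperature. α-Helix was derived from MRE at 208 nm; β-sheet and random coil by the CD-RRG method.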

[3] = target: T1, apo-human transferrin (apo-hTf); assay: Thermodynamic parameters of apo-hTf complex formation; type: binding; details: for ∆H° / ∆S°: pH 7.4, from Ksv at 296-317 K
Summary of the method: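 Ksv values were obtained from apo-hTf fluorescence quenching at pH 7.4 at 296, 303, 310 and 317 K. ΔH°, ΔS° and ΔG° were derived from linear regression of ln(Ksv) vs 1/T (Van't Hoff equation).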

[4] = target: T1, apo-human transferrin (apo-hTf); assay: Fluorescence resonance energy transfer; type: binding; details: for Förster critical energy transfer distance R0 / binding distance r (donor-acceptor): k^2=2/3, n=1.336, ØD=0.118; for efficiency of energy transfer E: room temperature, 1.0×10^−5 mol L^−1 each
Summary of the method: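 Emission spectrum of 1.0×10−5 mol L−1 apo-hTf and absorption spectrum of 1.0×10−5 mol L−1 test compound were recorded in 20 mM Tris-HCl pH 7.4 at room temperature, 260–450 nm, and their spectral overlap determined. E was calculated from apo-hTf fluorescence without and with equimolar test compound. R0 and donor–acceptor distance r came from Förster equations.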

[5] = system: human colorectal adenocarcinoma cell line, HT-29; assay: MTT cell viability assay on HT-29, 72 h exposure; type: cell-based; details: read-out: IC50 (±SD), HT-29, HT-29, 72 h of exposure
Summary of the method: (§1)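 HT-29 was grown in McCoy's 5A with 10% FBS. MCF-7 was grown in MEM with 10% FBS and 0.01 mg/mL insulin. Both were kept at 37°C, 5% CO2, trypsinized at 70–80% confluency and seeded at 1.5×10^4 cells/well for 24 h. Cells were then exposed for 72 h to test compound in 5% DMSO/95% medium, with DMSO-medium controls. MTT was added as a 2.67 mg/mL solution for 2 h. Formazan was dissolved in 10% Triton X-100/isopropanol and read at A570 minus A620. IC50 came from a sigmoidal fit of viability vs log concentration, eight replicas, triplicate, ±SD.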

[6] = target: T1, apo-human transferrin (apo-hTf); assay: UV-Vis absorbance titration of apo-hTf; type: binding; details: for Ka at 280 nm: absorbance at 280 nm; for Association constants, Ka, 280 nm: absorbance of apo-hTf at 280 nm, pH 7.4
[7] = system: human breast adenocarcinoma cell line, MCF-7; assay: MTT cell viability assay on MCF-7, 72 h exposure; type: cell-based; details: for IC50 (±SD), MCF-7: MCF-7, 72 h of exposure
Summary of the method: as §1

T1 sequence (P02787 20-698): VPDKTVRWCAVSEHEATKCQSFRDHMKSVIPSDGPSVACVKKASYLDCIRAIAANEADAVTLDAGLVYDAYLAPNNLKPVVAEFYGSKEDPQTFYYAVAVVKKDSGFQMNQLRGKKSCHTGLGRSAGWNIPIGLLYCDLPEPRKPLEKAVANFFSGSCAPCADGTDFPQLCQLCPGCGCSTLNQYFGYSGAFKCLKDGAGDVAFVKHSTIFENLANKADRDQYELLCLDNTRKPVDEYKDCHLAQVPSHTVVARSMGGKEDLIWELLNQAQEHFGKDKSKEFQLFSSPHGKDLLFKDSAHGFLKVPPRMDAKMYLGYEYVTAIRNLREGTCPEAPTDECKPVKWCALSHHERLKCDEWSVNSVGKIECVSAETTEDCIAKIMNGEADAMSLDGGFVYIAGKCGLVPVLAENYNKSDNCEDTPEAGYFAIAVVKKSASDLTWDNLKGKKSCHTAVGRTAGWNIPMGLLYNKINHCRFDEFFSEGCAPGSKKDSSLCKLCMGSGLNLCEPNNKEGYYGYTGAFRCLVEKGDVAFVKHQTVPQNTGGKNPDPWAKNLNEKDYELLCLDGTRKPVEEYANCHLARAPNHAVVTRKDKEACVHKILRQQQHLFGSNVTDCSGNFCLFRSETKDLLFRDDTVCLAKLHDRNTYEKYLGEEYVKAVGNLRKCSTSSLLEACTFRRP

SMILES: [Cl-].[Cl-].[Hf+4].c1cc[cH-]c1.c1cc[cH-]c1 [Cp2HfCl2]
- biomolecular quenching rate constant kq ([1]; 296 K): 1.97e+11 M⁻¹ s⁻¹
- Stern-Volmer quenching constant Ksv ([1]; 296 K): 1970 M⁻¹
- number of binding sites n ([1]; 296 K): 1.15
- quenching association constant Ka ([1]; 296 K): 8900 M⁻¹
- biomolecular quenching rate constant kq ([1]; 303 K): 1.57e+11 M⁻¹ s⁻¹
- Stern-Volmer quenching constant Ksv ([1]; 303 K): 1570 M⁻¹
- number of binding sites n ([1]; 303 K): 1.17
- quenching association constant Ka ([1]; 303 K): 8100 M⁻¹
- biomolecular quenching rate constant kq ([1]; 310 K): 1.36e+11 M⁻¹ s⁻¹
- Stern-Volmer quenching constant Ksv ([1]; 310 K): 1360 M⁻¹
- number of binding sites n ([1]; 310 K): 1.18
- quenching association constant Ka ([1]; 310 K): 7500 M⁻¹
- biomolecular quenching rate constant kq ([1]; 317 K): 1.24e+11 M⁻¹ s⁻¹
- Stern-Volmer quenching constant Ksv ([1]; 317 K): 1240 M⁻¹
- number of binding sites n ([1]; 317 K): 1.19
- quenching association constant Ka ([1]; 317 K): 7000 M⁻¹
- other secondary structure content of apo-hTf ([2]; compound concentration 0.4 (M)): 19.1%
- random coil content of apo-hTf ([2]; compound concentration 0.4 (M)): 33.7%
- α-helix content of apo-hTf ([2]; compound concentration 0.4 (M)): 29.7%
- β-sheet content of apo-hTf ([2]; compound concentration 0.4 (M)): 17.5%
- other secondary structure content of apo-hTf ([2]; compound concentration 0.8 (M)): 19.1%
- random coil content of apo-hTf ([2]; compound concentration 0.8 (M)): 33.8%
- α-helix content of apo-hTf ([2]; compound concentration 0.8 (M)): 29.5%
- β-sheet content of apo-hTf ([2]; compound concentration 0.8 (M)): 17.6%
- other secondary structure content of apo-hTf ([2]; compound concentration 1.2 (M)): 19.2%
- random coil content of apo-hTf ([2]; compound concentration 1.2 (M)): 33.8%
- α-helix content of apo-hTf ([2]; compound concentration 1.2 (M)): 29.3%
- β-sheet content of apo-hTf ([2]; compound concentration 1.2 (M)): 17.7%
- other secondary structure content of apo-hTf ([2]; compound concentration 1.6 (M)): 19.1%
- random coil content of apo-hTf ([2]; compound concentration 1.6 (M)): 34%
- α-helix content of apo-hTf ([2]; compound concentration 1.6 (M)): 29.1%
- β-sheet content of apo-hTf ([2]; compound concentration 1.6 (M)): 17.8%
- other secondary structure content of apo-hTf ([2]; compound concentration 2 (M)): 19.1%
- random coil content of apo-hTf ([2]; compound concentration 2 (M)): 34%
- α-helix content of apo-hTf ([2]; compound concentration 2 (M)): 29%
- β-sheet content of apo-hTf ([2]; compound concentration 2 (M)): 17.9%
- other secondary structure content of apo-hTf ([2]; compound concentration 2.4 (M)): 19.2%
- random coil content of apo-hTf ([2]; compound concentration 2.4 (M)): 34.1%
- α-helix content of apo-hTf ([2]; compound concentration 2.4 (M)): 28.7%
- β-sheet content of apo-hTf ([2]; compound concentration 2.4 (M)): 18%
- ∆G° ([3]; 296 K): -18.59 kJ/mol
- ∆G° ([3]; 303 K): -18.62 kJ/mol
- ∆G° ([3]; 310 K): -18.66 kJ/mol
- ∆G° ([3]; 317 K): -18.70 kJ/mol
- ∆H° [3]: -17.07 kJ/mol
- ∆S° [3]: 5.13 J/mol K
- Förster critical energy transfer distance R0 [4]: 6.91 nm
- binding distance r (donor-acceptor) [4]: 9.47 nm
- efficiency of energy transfer E [4]: 0.131
- IC50 [5]: 564 µM
- Ka at 280 nm [6]: 2110 M⁻¹
- Association constants, Ka, 280 nm [6]: 2.11 10^3 M^−1
- IC50 (±SD), MCF-7 [7]: proliferative activity
- IC50 (±SD), MCF-7 ([7]; listed as Cp^2HfCl^2): Proliferative

SMILES: C1CCCC1.C1CCCC1.[Cl][Nb][Cl] [Cp2NbCl2]
- biomolecular quenching rate constant kq ([1]; 296 K): 2.523e+12 M⁻¹ s⁻¹
- Stern-Volmer quenching constant Ksv ([1]; 296 K): 25230 M⁻¹
- number of binding sites n ([1]; 296 K): 1.26
- quenching association constant Ka ([1]; 296 K): 325300 M⁻¹
- biomolecular quenching rate constant kq ([1]; 303 K): 2.804e+12 M⁻¹ s⁻¹
- Stern-Volmer quenching constant Ksv ([1]; 303 K): 28040 M⁻¹
- number of binding sites n ([1]; 303 K): 1.27
- quenching association constant Ka ([1]; 303 K): 408100 M⁻¹
- biomolecular quenching rate constant kq ([1]; 310 K): 3.056e+12 M⁻¹ s⁻¹
- Stern-Volmer quenching constant Ksv ([1]; 310 K): 30560 M⁻¹
- number of binding sites n ([1]; 310 K): 1.28
- quenching association constant Ka ([1]; 310 K): 485500 M⁻¹
- biomolecular quenching rate constant kq ([1]; 317 K): 3.323e+12 M⁻¹ s⁻¹
- Stern-Volmer quenching constant Ksv ([1]; 317 K): 33230 M⁻¹
- number of binding sites n ([1]; 317 K): 1.29
- quenching association constant Ka ([1]; 317 K): 562300 M⁻¹
- other secondary structure content of apo-hTf ([2]; compound concentration 0.4 (M)): 19.5%
- random coil content of apo-hTf ([2]; compound concentration 0.4 (M)): 33.8%
- α-helix content of apo-hTf ([2]; compound concentration 0.4 (M)): 29%
- β-sheet content of apo-hTf ([2]; compound concentration 0.4 (M)): 17.7%
- other secondary structure content of apo-hTf ([2]; compound concentration 0.8 (M)): 19.4%
- random coil content of apo-hTf ([2]; compound concentration 0.8 (M)): 34%
- α-helix content of apo-hTf ([2]; compound concentration 0.8 (M)): 28.7%
- β-sheet content of apo-hTf ([2]; compound concentration 0.8 (M)): 17.9%
- other secondary structure content of apo-hTf ([2]; compound concentration 1.2 (M)): 19.7%
- random coil content of apo-hTf ([2]; compound concentration 1.2 (M)): 34.2%
- α-helix content of apo-hTf ([2]; compound concentration 1.2 (M)): 27.6%
- β-sheet content of apo-hTf ([2]; compound concentration 1.2 (M)): 18.5%
- other secondary structure content of apo-hTf ([2]; compound concentration 1.6 (M)): 19.8%
- random coil content of apo-hTf ([2]; compound concentration 1.6 (M)): 34.4%
- α-helix content of apo-hTf ([2]; compound concentration 1.6 (M)): 26.9%
- β-sheet content of apo-hTf ([2]; compound concentration 1.6 (M)): 18.9%
- other secondary structure content of apo-hTf ([2]; compound concentration 2 (M)): 20.2%
- random coil content of apo-hTf ([2]; compound concentration 2 (M)): 34.6%
- α-helix content of apo-hTf ([2]; compound concentration 2 (M)): 26.2%
- β-sheet content of apo-hTf ([2]; compound concentration 2 (M)): 19%
- other secondary structure content of apo-hTf ([2]; compound concentration 2.4 (M)): 20.4%
- random coil content of apo-hTf ([2]; compound concentration 2.4 (M)): 34.8%
- α-helix content of apo-hTf ([2]; compound concentration 2.4 (M)): 25.4%
- β-sheet content of apo-hTf ([2]; compound concentration 2.4 (M)): 19.4%
- ∆G° ([3]; 296 K): -24.95 kJ/mol
- ∆G° ([3]; 303 K): -25.79 kJ/mol
- ∆G° ([3]; 310 K): -26.62 kJ/mol
- ∆G° ([3]; 317 K): -27.45 kJ/mol
- ∆H° [3]: 10.17 kJ/mol
- ∆S° [3]: 118.65 J/mol K
- Förster critical energy transfer distance R0 [4]: 2.56 nm
- binding distance r (donor-acceptor) [4]: 3.04 nm
- efficiency of energy transfer E [4]: 0.26
- IC50 [5]: 266 µM
- Ka at 280 nm [6]: 3000 M⁻¹
- Association constants, Ka, 280 nm [6]: 3 10^3 M^−1
- IC50 ([7]; read-out: IC50 (±SD), MCF-7, MCF-7, 72 h of exposure): 1.3 mM
